Source: ChEMBL document CHEMBL1123290, “Synthesis, antimalarial activity, and quantitative structure-activity relationships of tebuquine and a series of related 5-[(7-chloro-4-quinolinyl)amino]-3-[(alkylamino)methyl] [1,1'-biphenyl]-2-ols and N omega-oxides” (1986)

Assays:
Type in all cases: functional
[1] = system: Plasmodium berghei; assay: Antimalarial activity in primary screen
[2] = system: Plasmodium berghei; assay: Change in mean survival time of Plasmodium berghei infected mice (Mus musculus) on 1.25 mg/kg subcutaneous dose
[3] = system: Plasmodium berghei; assay: Difference in mean survival time of Plasmodium berghei infected mice (Mus musculus) after 10 mg/kg subcutaneous dose
[4] = system: Plasmodium berghei; assay: Change in mean survival time for control (average 6.2 days) versus treated mice (Mus musculus) after 160 mg/kg subcutaneous dose
[5] = system: Plasmodium berghei; assay: Change in mean survival time of Plasmodium berghei infected mice (Mus musculus) after […] subcutaneous dose
[6] = system: Plasmodium berghei; assay: Change in mean survival time for control (average 6.2 days) versus treated mice (Mus musculus) after 20 mg/kg subcutaneous dose
[7] = system: Plasmodium berghei; assay: Change in mean survival time for control (average 6.2 days) versus treated mice (Mus musculus) after 320 mg/kg subcutaneous dose
[8] = system: Plasmodium berghei; assay: Change in mean survival time for control (average 6.2 days) versus treated mice (Mus musculus) after 40 mg/kg subcutaneous dose
[9] = system: Plasmodium berghei; assay: Change in mean survival time of Plasmodium berghei infected mice (Mus musculus) after 5 mg/kg subcutaneous dose
[10] = system: Plasmodium berghei; assay: Change in mean survival time in control (average 6.2 days) versus treated mice (Mus musculus) after 80 mg/kg subcutaneous dose
[11] = system: Plasmodium berghei; assay: Antimalarial activity as 60-day survivors in Plasmodium berghei infected mice (Mus musculus) after single 160mg/kg subcutaneous dose 72 hr post infection
Procedure, shortened: (§1)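 Mice were infected with a normal drug-sensitive Plasmodium berghei strain. At 72 h postinfection each received one subcutaneous dose of compound dissolved or suspended in peanut oil, in five-mouse groups per dose. The read-out was the number of mice alive at 60 days postinfection, which were scored as cured.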

[12] = system: Plasmodium berghei; assay: Antimalarial activity as 60-day survivors in infected mice (Mus musculus) after single 320mg/kg subcutaneous dose 72 hr post infection; procedure, shortened: as §1
[13] = system: Mus musculus; assay: Antimalarial activity, administered as a single subcutaneous dose of 40 mg/kg, 72 hrs post infection measured as number of mice (Mus musculus) surviving at 60 days post infection; procedure, shortened: as §1
[14] = system: Mus musculus; assay: Antimalarial activity, administered as a single subcutaneous dose of 640 mg/kg, 72 hrs post infection measured as number of mice (Mus musculus) surviving at 60 days post infection; procedure, shortened: as §1
[15] = system: Mus musculus; assay: Antimalarial activity, administered as a single subcutaneous dose of 80 mg/kg, 72 hrs post infection measured as number of mice (Mus musculus) surviving at 60 days post infection; procedure, shortened: as §1
[16] = system: Plasmodium berghei; assay: Change in mean survival time for control (average 6.2 days) versus treated mice (Mus musculus) 72 hrs after 5 mg/kg subcutaneous dose
[17] = system: Plasmodium berghei; assay: (§2) Change in mean survival time for control (average 6.2 days) versus treated mice (Mus musculus) 72 hrs after […] subcutaneous dose
[18] = system: Plasmodium berghei; assay: Change in mean survival time for control (average 6.2 days) versus treated mice (Mus musculus) 72 hrs after 10 mg/kg subcutaneous dose
[19] = system: Plasmodium berghei; assay: Change in mean survival time for control (average 6.2 days) versus treated mice (Mus musculus) 72 hrs after […] subcutaneous dose
[20] = system: Mus musculus; assay: Antimalarial activity of compound administered as a single subcutaneous dose of 10mg/kg, 72 hrs post infection measured as number of mice (Mus musculus) surviving at 60 days post infection; procedure, shortened: as §1
[21] = system: Plasmodium berghei; assay: Antimalarial activity as 60-day survivors in infected mice (Mus musculus) after single 20 mg/kg subcutaneous dose 72hr post infection; procedure, shortened: as §1
[22] = system: Plasmodium berghei; assay: as §2; remark: listed apart in the source
[23] = system: Plasmodium berghei; assay: Change in mean survival time for control (average 6.2 days) versus treated mice (Mus musculus) 72 hrs after 160 mg/kg subcutaneous dose
[24] = system: Plasmodium berghei; assay: Change in mean survival time for control (average 6.2 days) versus treated mice (Mus musculus) 72 hrs after 20 mg/kg subcutaneous dose
[25] = system: Plasmodium berghei; assay: Difference in mean survival time in mice (Mus musculus) (control = 6.2 days) after single 40mg/kg subcutaneous dose 72hr post infection
[26] = system: Plasmodium berghei; assay: Change in mean survival time for control (average 6.2 days) versus treated mice (Mus musculus) 72 hrs after 640 mg/kg subcutaneous dose
[27] = system: Plasmodium berghei; assay: Change in mean survival time for control (average 6.2 days) versus treated mice (Mus musculus) 72 hrs after 320 mg/kg subcutaneous dose
[28] = system: Plasmodium berghei; assay: Change in mean survival time for control (average of 6.2 days) versus treated mice (Mus musculus) 72 hrs after 80 mg/kg subcutaneous dose

Row | Structure (SMILES) | ED30 [1] [mg/kg] | Delta MST [2] [days] | Delta MST [3] [days] | Delta MST [4] | Delta MST [5] [days] | Delta MST [6] [days] | Delta MST [7] [days] | Delta MST [8] [days] | Delta MST [9] [days] | Delta MST [10] [days] | No. of mice cured [11] | No. of mice cured [12] | No. of mice cured [13] | No. of mice cured [14] | No. of mice cured [15] | Delta MST [17] [days] | Delta MST [22] [days] | further results
1 | CCN(CC)Cc1cc(Nc2cc[n+]([O-])c3cc(Cl)ccc23)cc(-c2ccccc2Cl)c1O | 27.4 | -0.2 | 8 | 33.4 days | -0.2 | 19.2 | 41.9 | 25.8 | 6.4 | 34.9 | 3 | 3 | 1 | 5 | 2 | – | – | –
2 | CCN(CC)Cc1cc(Nc2ccnc3cc(Cl)ccc23)cc(-c2ccccc2)c1O | 10.4 | – | – | – | – | – | – | – | – | – | 5 | 5 | 5 | 5 | 5 | 0.3 | – | Delta MST [16]: 0.7 days; Delta MST [18]: 11.9 days; Delta MST [19]: 0.3 days; No. of mice cured [20]: 2; No. of mice cured [21]: 5
3 | CCN(CC)Cc1cc(Nc2cc[n+]([O-])c3cc(Cl)ccc23)cc(-c2ccccc2)c1O | 26.3 | 0.3 | 7.7 | – | 0.3 | 17.4 | 24.9 | 29.6 | 5.1 | 19.9 | 5 | 3 | – | 3 | 2 | – | 23.9 | –
4 | CCN(CC)Cc1cc(Nc2cc[n+]([O-])c3cc(Cl)ccc23)cc(-c2ccc(F)cc2)c1O | 19.7 | 0.5 | 10.5 | – | 2.1 | 14.1 | 8.6 | 21.7 | 5.1 | 23.6 | 5 | 4 | 2 | – | 4 | – | 15 | –
5 | CCN(CC)Cc1cc(Nc2cc[n+]([O-])c3cc(Cl)ccc23)cc(-c2cccc(Cl)c2)c1O | 27.4 | 0.3 | 9.7 | 28.9 days | 0.7 | 16.5 | 21.9 | 25.9 | 2.1 | 25.6 | 4 | 4 | 2 | 3 | 2 | – | 16.4 | –
6 | CCN(CC)Cc1cc(Nc2ccnc3cc(Cl)ccc23)cc(-c2c(F)c(F)c(F)c(F)c2F)c1O | 7.4 | – | – | – | – | – | – | – | – | – | 4 | 5 | 4 | 5 | 5 | 3.5 | – | Delta MST [16]: 12.9 days; Delta MST [18]: 18.8 days; Delta MST [23]: 47 days; Delta MST [19]: 7.9 days; Delta MST [24]: 18.8 days; Delta MST [25]: 20.5 days; No. of mice cured [20]: 2; No. of mice cured [21]: 1
7 | CCN(CC)Cc1cc(Nc2ccnc3cc(Cl)ccc23)cc(-c2ccc(Cl)cc2)c1O [TEBAQUINE] | – | – | – | – | – | – | – | – | – | – | 4 | 2 | 5 | 1 | 5 | 0.1 | – | Delta MST [16]: 20.7 days; Delta MST [26]: 11.9 days; Delta MST [18]: 30.2 days; Delta MST [23]: 11.9 days; Delta MST [19]: 0.1 days; Delta MST [24]: 33.7 days; Delta MST [27]: 11.2 days; No. of mice cured [20]: 1; No. of mice cured [21]: 1
8 | CC(C)(C)NCc1cc(Nc2ccnc3cc(Cl)ccc23)cc(-c2ccc(C(F)(F)F)cc2)c1O | – | – | – | – | – | – | – | – | – | – | – | – | 2 | 3 | – | 0.2 | – | Delta MST [16]: 11.8 days; Delta MST [26]: 11.7 days; Delta MST [28]: 10.7 days; Delta MST [18]: 10.4 days; Delta MST [23]: 9.1 days; Delta MST [19]: 3.4 days; Delta MST [24]: 21.2 days; Delta MST [27]: 12.1 days; Delta MST [25]: 14.9 days; No. of mice cured [20]: 1
9 | CCN(CC)Cc1cc(Nc2cc[n+]([O-])c3cc(Cl)ccc23)cc(-c2ccccc2F)c1O | 48.4 | -0.1 | 6.1 | 20.1 days | -0.1 | 12.2 | 31.9 | 17.1 | 1.5 | 15.6 | 3 | 2 | 1 | 4 | – | – | 35.6 | –
10 | CCN(CC)Cc1cc(Nc2cc[n+]([O-])c3cc(Cl)ccc23)cc(-c2ccc(SC)cc2)c1O | 158 | 0.1 | 2.1 | 19.9 days | 0.5 | 6.5 | 18.6 | 10.3 | 1.5 | 9.4 | 1 | 4 | – | 2 | 1 | – | 27.3 | –
11 | CCCCN(CCCC)Cc1cc(Nc2cc[n+]([O-])c3cc(Cl)ccc23)cc(-c2ccc(Cl)cc2)c1O | – | 0.4 | -0.2 | 12 | -0.2 | 3.2 | 21.2 | 2.2 | 0.4 | 8 | – | – | – | 1 | – | 0.4 | 31.7 | –
12 | CCN(CC)Cc1cc(Nc2cc[n+]([O-])c3cc(Cl)ccc23)cc(-c2ccc(Cl)c(Cl)c2)c1O | 36.6 | -0.1 | 5.9 | 29.1 days | -0.1 | 12 | – | 21.2 | 0.7 | 25.7 | 2 | 5 | 1 | 5 | 2 | – | – | –
13 | CC(C)(C)NCc1cc(Nc2cc[n+]([O-])c3cc(Cl)ccc23)cc(-c2ccc(Cl)c(Cl)c2)c1O | – | -0.3 | 2.9 | 25.9 days | -0.1 | 5.9 | 25.9 | 8.9 | 0.5 | 23.2 | 1 | 3 | – | 2 | 1 | – | – | –
14 | CC(C)(C)NCc1cc(Nc2cc[n+]([O-])c3cc(Cl)ccc23)cc(-c2ccccc2)c1O | – | -0.3 | 12.5 | 23.2 days | -0.1 | 21 | 14.5 | 21 | 4.5 | 15.5 | 2 | 3 | 1 | 3 | 1 | – | 14 | No. of mice cured [21]: 1
